Data from ChEMBL document CHEMBL1125894, “Dual-action cephalosporins: cephalosporin 3'-quaternary ammonium quinolones” (1991).
Converted amounts (≈) assume the structure as drawn. “And” between values parts separate entries of the source, which are not always exact repeats. Identical values can stand only once.

Key:
Assay type in all cases: functional
Escherichia coli [1] = assay: In vitro antibacterial activity against Escherichia coli 257
Outline: (§1)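 Serial 2-fold dilutions in the NCCLS broth microdilution method for aerobic nonfastidious organisms, with an 18-h incubation. The value is reported as the minimum inhibitory concentration (MIC).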

Serratia marcescens [2] = assay: In vivo activity in murine against Serratia marcescens SM infection after sc administration.
Outline: (§2)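 Mouse protection test in CD1 Swiss albino mice (18–20 g). Mice were infected intraperitoneally with 0.5 mL of a diluted bacterial suspension, then treated within 5 min with one 1.0 mL subcutaneous dose at the dorsal base of the neck. Doses ranged from 0.05 to 250 mg/kg, with six mice per group. ED50 was calculated by the Reed–Muench method.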

Enterobacter cloacae [3] = assay: In vivo activity in murine against Enterobacter cloacae 5699 infection after sc administration.; outline: as §2
Pseudomonas aeruginosa [4] = assay: In vivo activity in murine against Pseudomonas aeruginosa 5712 infection after sc administration.
Outline: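 Mouse protection test in CD1 Swiss albino mice (18–20 g) infected intraperitoneally with 0.5 mL of diluted P. aeruginosa suspension. Mice received 1.0 mL subcutaneously at the neck base within 5 min of infection and a second treatment 3 h after infection. Doses ranged from 0.05 to 250 mg/kg, with six mice per group. ED50 was calculated by the Reed–Muench method.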

Enterobacter cloacae [5] = assay: In vitro antibacterial activity against Enterobacter cloacae 5699; outline: as §1
Staphylococcus aureus [6] = assay: In vitro antibacterial activity against Staphylococcus aureus 95(MR)
Outline: (§3)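 Staphylococci were tested by the standard agar dilution procedure using serial 2-fold dilutions of agent. The value is reported as the MIC.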

Pseudomonas aeruginosa [7] = assay: In vitro antibacterial activity against Pseudomonas aeruginosa 5712; outline: as §1
Klebsiella pneumoniae [8] = assay: In vivo activity in murine against Klebsiella pneumoniae A infection after sc administration.; outline: as §2
Staphylococcus aureus [9] = assay: In vivo activity in murine against Staphylococcus aureus 753(MR) infection after sc administration.; outline: as §2
Enterobacter cloacae [10] = assay: In vitro antibacterial activity against Enterobacter cloacae P99; outline: as §1
Serratia marcescens [11] = assay: In vitro antibacterial activity against Serratia marcescens SM; outline: as §1
Streptococcus pneumoniae [12] = assay: In vivo activity in murine against Streptococcus pneumoniae 6301 infection after sc administration.; outline: as §2
Streptococcus pyogenes [13] = assay: In vivo activity in murine against Streptococcus pyogenes 4 infection after sc administration.; outline: as §2
Streptococcus pyogenes [14] = assay: In vitro antibacterial activity against Streptococcus pyogenes 4
Outline: (§4)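 Broth macrodilution with serial 2-fold dilutions in cation-supplemented Mueller-Hinton broth containing 10% goat serum. The value is reported as the MIC.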

Escherichia coli [15] = assay: In vivo activity in murine against Escherichia coli 257 infection after sc administration.; outline: as §2
Citrobacter freundii [16] = assay: In vivo activity in murine against Citrobacter freundii BS#16 infection after sc administration.
Outline: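 CD1 Swiss albino mice (18–20 g) infected intraperitoneally with 0.5 mL diluted bacterial culture suspension. Single subcutaneous treatment within 5 min, 1.0 mL at dorsal base of neck, serial dilutions spanning 0.05–250 mg/kg. Six mice per treatment and control group. ED50 (50% protective dose) derived by Reed and Muench method.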

Citrobacter freundii [17] = assay: In vitro antibacterial activity against Citrobacter freundii BS 16; outline: as §1
Staphylococcus aureus [18] = assay: In vivo activity in murine against Staphylococcus aureus Smith (MS) infection after sc administration.; outline: as §2
Klebsiella pneumoniae [19] = assay: In vitro antibacterial activity against Klebsiella pneumoniae A; outline: as §1
Staphylococcus aureus [20] = assay: In vitro antibacterial activity against Staphylococcus aureus Smith(MS); outline: as §3
Streptococcus pneumoniae [21] = assay: In vitro antibacterial activity against Streptococcus pneumoniae 6301; outline: as §4

`CN1CCN(c2c(F)cc3c(=O)c(C(=O)O)cn(CCF)c3c2F)CC1` [FLEROXACIN] was tested, and the MIC (Escherichia coli [1]) was 0.031 µg/mL (≈ 0.0839 µM), the ED50 (Serratia marcescens [2]) was under 2 mg/kg and the ED50 (Enterobacter cloacae [3]) was under 2 mg/kg. For the same compound, the ED50 (Pseudomonas aeruginosa [4]) was 14 mg/kg and 31 mg/kg, the MIC (Enterobacter cloacae [5]) was 0.063 µg/mL (≈ 0.171 µM) and the MIC (Staphylococcus aureus [6]) was 0.25 µg/mL (≈ 0.677 µM). It also gave an MIC (Pseudomonas aeruginosa [7]) of 4 µg/mL (≈ 10.8 µM), an ED50 (Klebsiella pneumoniae [8]) of 0.3 mg/kg and an ED50 (Staphylococcus aureus [9]) of 2.8 mg/kg. It also gave an MIC (Enterobacter cloacae [10]) of 0.031 µg/mL (≈ 0.0839 µM), an MIC (Serratia marcescens [11]) of 0.25 µg/mL (≈ 0.677 µM) and an ED50 (Streptococcus pneumoniae [12]) of over 250 mg/kg. It also gave an ED50 (Streptococcus pyogenes [13]) of over 250 mg/kg, an MIC (Streptococcus pyogenes [14]) of 4 µg/mL (≈ 10.8 µM) and an ED50 (Escherichia coli [15]) of 0.26 mg/kg. The ED50 (Escherichia coli [15]; Escherichia coli, sc, read-out: ED50) was 0.25 mg/kg, the ED50 (Citrobacter freundii [16]) was 2 mg/kg and the MIC (Citrobacter freundii [17]) was 0.25 µg/mL (≈ 0.677 µM). The ED50 (Staphylococcus aureus [18]) was 0.65 mg/kg, the MIC (Klebsiella pneumoniae [19]) was 0.031 µg/mL (≈ 0.0839 µM) and the MIC (Staphylococcus aureus [20]) was 0.25 µg/mL (≈ 0.677 µM). It also gave an MIC (Streptococcus pneumoniae [21]) of 8 µg/mL (≈ 21.7 µM).
